In experiment [1] the test system is Meloidogyne incognita. The experiment can be described thus: Nematicidal activity against second juvenile stage (J2) of Meloidogyne incognita (root-knot nematode) assessed as mortality incubated in the dark at 28 degC after 1 day by light microscopy (benficial crop Tomato). It counts as functional. As to conditions: 24 h. The procedure, abridged:
(§1)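 M. incognita eggs taken from infected tomato roots with hypochlorite and J2s hatched in Baermann funnels at 28 °C. J2s from the first 3 days kept in 0.01% Tween 20 water and used within 24 h. About 100 J2s per well; stock added 1:100 in DMSO or MeOH (≤1%). Plates kept shaking in the dark at 28 °C, scored by microscope at 1, 2 and 3 days. Mortality Abbott-corrected. Two runs, three replicates each.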

Experiment [2] deals with Phytophthora infestans. The experiment can be described thus: Antifungal activity against Phytophthora infestans assessed as inhibition of zoospore germination incubated in the dark at 20 degC for 24 hr by light microscopy. It counts as functional, organism-based. The procedure, abridged:
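Zoospores released by chilling sporangia 1 h at 4 °C, then filtered to remove sporangia. Test solution in MeOH mixed 1:100 with the suspension (1% MeOH control), loaded onto hole-slide glasses and kept humid at 20 °C for 24 h in the dark. Germinated cells counted per hole by light microscope. Experiment repeated, mean ± SD.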

Experiment [3] has as its system Phytophthora infestans. The experiment can be described thus: Antifungal activity against Phytophthora infestans assessed as inhibition of sporangium germination incubated at 20 degC for 24 hr by light microscopy. Type of experiment: functional, organism-based. The procedure, abridged:
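Sporangium germination: compounds serially diluted in MeOH (12500 to 391 μg/mL as stock series), sporangia incubated 24 h at 20 °C. About 100 sporangia per replicate scored for germination by light microscope. Experiment repeated, mean ± SD. IC50 by probit.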

Experiment [4] deals with Blumeria hordei. Description: In vivo antifungal activity against Blumeria graminis f. sp. hordei infected barley seedlings assessed as control of barley powdery mildew disease development at 125 ug/ml treated 1 day before spore inoculation measured 3-7 days after inoculation. It counts as functional. The procedure, abridged:
(§2)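 Potted seedlings sprayed to runoff with material dissolved in MeOH and diluted in 0.025% Tween 20 (5% MeOH); controls got the Tween/MeOH solution alone. Inoculated with spores or mycelial suspension 1 day later. Infected leaf or sheath area rated 3–7 days after inoculation; % control = 100(A−B)/A. Randomized complete block design, three replicates, run in duplicate; Tukey HSD.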

The subject of experiment [5] is Botrytis cinerea. The experiment can be described thus: In vivo antifungal activity against Botryotinia fuckeliana infected in tomato seedlings assessed as control of tomato gray mold disease development at 500 ug/ml treated 1 day before spore inoculation measured 3-7 days after inoculation. Type of experiment: functional. The procedure, abridged: as §2
Experiment [6] has as its system Bursaphelenchus xylophilus. The experiment can be described thus: Nematicidal activity against second juvenile stage (J2) of Bursaphelenchus xylophilus assessed as mortality after 2 days by microtiter plate assay method (Beneficial crop Pine). Type of experiment: functional. To be noted: 48 h. The procedure, abridged: (§3)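 Pine wood nematodes reared on B. cinerea mycelia on PDA for 7 days at 28 °C. J2s collected in 0.01% Triton X-100 water and tested in microtiter plates. Compounds in DMSO or MeOH, solvent ≤1%; solvent-only controls. Concentrations 0.004–1 μg/mL. Mortality Abbott-corrected; LC50 by probit. Two runs, three replicates each.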

Experiment [7] concerns Botrytis cinerea. Description: In vivo antifungal activity against Botryotinia fuckeliana infected in tomato seedlings assessed as control of tomato gray mold disease development at 250 ug/ml treated 1 day before spore inoculation measured 3-7 days after inoculation. Type of experiment: functional. The procedure, abridged:
as §2

For experiment [8], the system named is Rhizoctonia solani. The experiment can be described thus: In vivo antifungal activity against Rhizoctonia solani infected rice seedlings assessed as control of rice sheath blight disease development at 250 ug/ml treated 1 day before spore inoculation measured 3-7 days after inoculation. It counts as functional. The procedure, abridged: as §2
The subject of experiment [9] is Meloidogyne incognita. Description: Nematicidal activity against second juvenile stage (J2) of Meloidogyne incognita (root-knot nematode) assessed as mortality incubated in the dark at 28 degC after 3 days by light microscopy (benficial crop Tomato). Type of experiment: functional. To be noted: 72 h. The procedure, abridged: as §1
For experiment [10], the system named is Botrytis cinerea. Description: In vivo antifungal activity against Botryotinia fuckeliana infected in tomato seedlings assessed as control of tomato gray mold disease development at 125 ug/ml treated 1 day before spore inoculation measured 3-7 days after inoculation. It counts as functional. The procedure, abridged: as §2
For experiment [11], the system named is Colletotrichum coccodes. The experiment can be described thus: In vivo antifungal activity against Colletotrichum coccodes infected red pepper seedlings assessed as control of red pepper anthracnose development at 125 ug/ml treated 1 day before spore inoculation measured 3-7 days after inoculation. Type of experiment: functional. The procedure, abridged: as §2

Experiment [12] has as its system Blumeria hordei. Description: In vivo antifungal activity against Blumeria graminis f. sp. hordei infected barley seedlings assessed as control of barley powdery mildew disease development at 250 ug/ml treated 1 day before spore inoculation measured 3-7 days after inoculation. It counts as functional. The procedure, abridged:
as §2

The subject of experiment [13] is Phytophthora infestans. The experiment can be described thus: In vivo antifungal activity against Phytophthora infestans zoospores infected tomato seedlings assessed as control of tomato late blight disease development treated 1 day before spore inoculation measured 3 days after inoculation. It counts as functional, organism-based. The procedure, abridged:
as §2

In experiment [14] the test system is Puccinia recondita. The experiment can be described thus: In vivo antifungal activity against Puccinia recondita infected wheat seedlings assessed as reduction in wheat leaf rust disease symptoms development at 250 ug/ml treated 1 day before spore inoculation measured 7 days after inoculation. Also on record: scale not given: the % may be the effect or the level left. Type of experiment: functional. The procedure, abridged:
as §2

The subject of experiment [15] is Phytophthora infestans. Description: Antifungal activity against Phytophthora infestans assessed as inhibition of radial mycelial growth at 11.11 to 900 ug/ml incubated at 20 degC for 5 to 7 days by poison plate assay. It counts as functional. The procedure, abridged: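 Poison-plate assay: material in MeOH added 1:100 to V8-agar at 50 °C, 2 mL per well of six-well plates, centre-inoculated with a 5 mm plug from the colony margin. Incubated at 20 °C until control growth reached the edge. Controls were 1% MeOH. Read as % inhibition of radial growth. Two runs, four replicates each. IC50 by probit.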

The subject of experiment [16] is Rhizoctonia solani. Description: In vivo antifungal activity against Rhizoctonia solani infected rice seedlings assessed as control of rice sheath blight disease development at 500 ug/ml treated 1 day before spore inoculation measured 3-7 days after inoculation. Type of experiment: functional. The procedure, abridged:
as §2

Experiment [17] has as its system Blumeria hordei. Description: In vivo antifungal activity against Blumeria graminis f. sp. hordei infected barley seedlings assessed as control of barley powdery mildew disease development at 500 ug/ml treated 1 day before spore inoculation measured 3-7 days after inoculation. It counts as functional. The procedure, abridged:
as §2

For experiment [18], the system named is Puccinia recondita. The experiment can be described thus: In vivo antifungal activity against Puccinia recondita infected wheat seedlings assessed as reduction in wheat leaf rust disease symptoms development at 500 ug/ml treated 1 day before spore inoculation measured 7 days after inoculation. It counts as functional. Also on record: scale not given: the % may be the effect or the level left. The procedure, abridged: as §2

Experiment [19] relates to Colletotrichum coccodes. Description: In vivo antifungal activity against Colletotrichum coccodes infected red pepper seedlings assessed as control of red pepper anthracnose development at 250 ug/ml treated 1 day before spore inoculation measured 3-7 days after inoculation. It counts as functional. The procedure, abridged:
as §2

Experiment [20] has as its system Pyricularia oryzae. Description: In vivo antifungal activity against Magnaporthe oryzae infected rice seedlings assessed as control of rice blast disease development at 500 ug/ml treated 1 day before spore inoculation measured 3-7 days after inoculation. It counts as functional. The procedure, abridged: as §2
The subject of experiment [21] is Meloidogyne incognita. The experiment can be described thus: Nematicidal activity against second juvenile stage (J2) of Meloidogyne incognita (root-knot nematode) assessed as mortality incubated in the dark at 28 degC after 2 days by light microscopy (benficial crop Tomato). Type of experiment: functional. As to conditions: 48 h. The procedure, abridged:
as §1

Experiment [22] relates to Pyricularia oryzae. The experiment can be described thus: In vivo antifungal activity against Magnaporthe oryzae infected rice seedlings assessed as control of rice blast disease development at 125 ug/ml treated 1 day before spore inoculation measured 3-7 days after inoculation. It counts as functional. The procedure, abridged:
as §2

The test system of experiment [23] is Colletotrichum coccodes. Description: In vivo antifungal activity against Colletotrichum coccodes infected red pepper seedlings assessed as control of red pepper anthracnose development at 500 ug/ml treated 1 day before spore inoculation measured 3-7 days after inoculation. Type of experiment: functional. The procedure, abridged: as §2
In experiment [24] the test system is Puccinia recondita. The experiment can be described thus: In vivo antifungal activity against Puccinia recondita infected wheat seedlings assessed as reduction in wheat leaf rust disease symptoms development at 125 ug/ml treated 1 day before spore inoculation measured 7 days after inoculation. It counts as functional. Further details: scale not given: the % may be the effect or the level left. The procedure, abridged:
as §2

Experiment [25] relates to Pyricularia oryzae. Description: In vivo antifungal activity against Magnaporthe oryzae infected rice seedlings assessed as control of rice blast disease development at 250 ug/ml treated 1 day before spore inoculation measured 3-7 days after inoculation. Type of experiment: functional. The procedure, abridged: as §2
For experiment [26], the system named is Rhizoctonia solani. Description: In vivo antifungal activity against Rhizoctonia solani infected rice seedlings assessed as control of rice sheath blight disease development at 125 ug/ml treated 1 day before spore inoculation measured 3-7 days after inoculation. It counts as functional. The procedure, abridged:
as §2

Experiment [27] relates to Bursaphelenchus xylophilus. Description: Nematicidal activity against second juvenile stage (J2) of Bursaphelenchus xylophilus assessed as mortality at >0.33 ug/ml after 2 days by microtiter plate assay method (Beneficial crop Pine). It counts as functional. The procedure, abridged: as §3
Experiment [28] concerns Blumeria hordei. The experiment can be described thus: In vivo antifungal activity against Blumeria graminis f. sp. hordei infected barley seedlings assessed as control of barley powdery mildew disease development at 100 ug/ml treated 1 day before spore inoculation measured 3-7 days after inoculation. It counts as functional. The procedure, abridged: as §2
Experiment [29] concerns Blumeria hordei. The experiment can be described thus: In vivo antifungal activity against Blumeria graminis f. sp. hordei infected barley seedlings assessed as control of barley powdery mildew disease development at 1 ug/ml treated 1 day before spore inoculation measured 3-7 days after inoculation. It counts as functional. The procedure, abridged:
as §2

Experiment [30] has as its system Pyricularia oryzae. Description: In vivo antifungal activity against Magnaporthe oryzae infected rice seedlings assessed as control of rice blast disease development at 1 ug/ml treated 1 day before spore inoculation measured 3-7 days after inoculation. It counts as functional. The procedure, abridged:
as §2

Experiment [31] concerns Pyricularia oryzae. Description: In vivo antifungal activity against Magnaporthe oryzae infected rice seedlings assessed as control of rice blast disease development at 50 ug/ml treated 1 day before spore inoculation measured 3-7 days after inoculation. It counts as functional. The procedure, abridged:
as §2

The test system of experiment [32] is Phytophthora infestans. The experiment can be described thus: In vivo antifungal activity against Phytophthora infestans zoospores infected tomato seedlings assessed as control of tomato late blight disease development at 10 ug/ml treated 1 day before spore inoculation measured 3 days after inoculation. Type of experiment: functional. The procedure, abridged:
as §2

The subject of experiment [33] is Phytophthora infestans. The experiment can be described thus: In vivo antifungal activity against Phytophthora infestans zoospores infected tomato seedlings assessed as control of tomato late blight disease development at 2 ug/ml treated 1 day before spore inoculation measured 3 days after inoculation. It counts as functional. The procedure, abridged: as §2

Converted amounts (≈) assume the structure as drawn.

One may read the LC50 as the concentration that kills 50% of the test population. In general, IC50 refers to the point on the concentration scale where inhibition reaches its midpoint. As usually defined, the mortality is the share of the test organisms that died. Regarding `CCCCCC[C@H](O)CCC[C@@H](O)[C@H]1CC[C@H]([C@H]2CC[C@H]([C@H](O)CCCCCCCCCCCCC3=C[C@H](C)OC3=O)O2)O1` (relative stereo) [REL-SQUAMOCIN], the LC50 was > 100 µg/mL in [1], 0.006 µg/mL in experiment [6], 54.9 µg/mL (≈ 88.1 µM) in experiment [9] and > 100 µg/mL in experiment [21]. The IC50 in experiment [2] turned out to be 3.05 µg/mL (≈ 4.9 µM); in [3], 1.24 µg/mL (≈ 1.99 µM). For the same molecule, the inhibition entry in experiment [2] and in experiment [3] was “Dose-dependent effect” each time. Moreover, the Activity in experiment [4] was determined as 0%; in [5], 0%; in [7] it was 0%; in experiment [8] it was 11.8%; in experiment [10] it was 0%; in [11], 0%. In addition, the Activity in [12] is 0%; in [13], “Dose-dependent effect”; in experiment [14], 20%; in [16], 0%; in [17], 0%; in [18], 83.3%. Also, the Activity in [19] is 0%; in [20], 50%; in [22] it was 0%; in [23], 0%; in experiment [24] it was 0%; in [25], 0%. Besides, the Activity in experiment [26] is reported as 0%. In experiment [15], the “growth inhibition (GI)” value is 31%. Moreover, the mortality in experiment [27] stood at 100%.
In the case of `CCCCNC(=O)n1c(NC(=O)OC)nc2ccccc21` [BENOMYL], the Activity in experiment [28] worked out at 100%; in [29] it was 75%.
As to `CN(CC[C@H](N)CC(=O)N[C@H]1CC[C@H](n2ccc(N)nc2=O)O[C@@H]1C(=O)O)C(=N)N` [BLASTADIN S], the Activity came to 65.5% in experiment [30] and 100% in experiment [31].
Turning to `COc1ccc(C(=CC(=O)N2CCOCC2)c2ccc(Cl)cc2)cc1OC` [DIMETHOMORPH], the Activity was 100% in [32] and 85% in experiment [33].

The values above are taken from ChEMBL document CHEMBL3044956, “Nematicidal and antifungal activities of annonaceous acetogenins from Annona squamosa against various plant pathogens” (J Agric Food Chem, 2011).
